Among the data in ChEMBL document CHEMBL1144383, “A new development of matrix metalloproteinase inhibitors: twin hydroxamic acids as potent inhibitors of MMPs” (Bioorg Med Chem Lett, 2005) are IC50 and Dead cells values, retold here.

Assay [1] addresses Matrix metalloproteinase-14 (Homo sapiens, UniProt P50281). Put plainly: Inhibition of Matrix metalloprotease-14 in MMPi assay.
Assay [2] addresses Matrix metalloproteinase-9 (Homo sapiens, UniProt P14780). Put plainly: Inhibition of Matrix metalloprotease-9 in MMPi assay.
The target in another assay is T1, Interstitial collagenase (Homo sapiens, UniProt P03956).
T1 sequence (P03956 whole entry): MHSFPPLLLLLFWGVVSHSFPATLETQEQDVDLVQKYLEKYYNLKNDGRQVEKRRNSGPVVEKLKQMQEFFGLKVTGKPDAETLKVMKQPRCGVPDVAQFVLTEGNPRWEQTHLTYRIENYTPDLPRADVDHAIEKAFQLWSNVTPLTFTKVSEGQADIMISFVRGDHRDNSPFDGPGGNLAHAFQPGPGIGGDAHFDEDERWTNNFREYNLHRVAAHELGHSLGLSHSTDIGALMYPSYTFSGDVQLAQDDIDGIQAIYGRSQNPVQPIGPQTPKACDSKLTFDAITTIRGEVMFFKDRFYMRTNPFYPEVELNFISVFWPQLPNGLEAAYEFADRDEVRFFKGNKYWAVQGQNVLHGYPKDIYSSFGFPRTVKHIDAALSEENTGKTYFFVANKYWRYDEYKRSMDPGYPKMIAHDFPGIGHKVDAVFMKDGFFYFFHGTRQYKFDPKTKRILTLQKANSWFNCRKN
The assay is described as follows: Inhibition of Matrix metalloprotease-1 in MMPi assay.

Assay [3] has as its target 72 kDa type IV collagenase (Homo sapiens, UniProt P08253). Put plainly: Inhibition of Matrix metalloprotease-2 in MMPi assay.
For assay [4], the system named is HT-1080. Put plainly: Cytotoxicity as percentage of dead cells at 1 uM using Trypan Blue test on HT1080 cells. The format is functional, Homo sapiens. Summed up:
(§1)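 HT1080 cells stably transfected to overexpress MT1-MMP, seeded at 10⁵ cells/well and kept overnight at 37 °C. Washed free of serum, then given serum-free DMEM with insulin, transferrin and selenium. Compound added at 0, 1, 5 or 10 (micromolar) to duplicate wells for 24 h. Trypsinized cells mixed 1:1 with 0.4% trypan blue for 5 min. Blue-stained and total cells counted on haemocytometer upper and lower grids. % dead = mean of duplicates minus untreated wells.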

Assay [5] deals with HT-1080. Put plainly: Cytotoxicity as percentage of dead cells at 5 uM using Trypan Blue test on HT1080 cells. The format is functional, Homo sapiens. The essentials: as §1
Assay [6] concerns HT-1080. Put plainly: Cytotoxicity as percentage of dead cells at 10 uM using Trypan Blue test on HT1080 cells. The format is functional, Homo sapiens. The essentials:
as §1

Assay [7] concerns Matrix metalloproteinase-14. Put plainly: Inhibition of Matrix metalloprotease-14 in MMPi assay.

Chain of 72 kDa type IV collagenase (P08253 whole entry): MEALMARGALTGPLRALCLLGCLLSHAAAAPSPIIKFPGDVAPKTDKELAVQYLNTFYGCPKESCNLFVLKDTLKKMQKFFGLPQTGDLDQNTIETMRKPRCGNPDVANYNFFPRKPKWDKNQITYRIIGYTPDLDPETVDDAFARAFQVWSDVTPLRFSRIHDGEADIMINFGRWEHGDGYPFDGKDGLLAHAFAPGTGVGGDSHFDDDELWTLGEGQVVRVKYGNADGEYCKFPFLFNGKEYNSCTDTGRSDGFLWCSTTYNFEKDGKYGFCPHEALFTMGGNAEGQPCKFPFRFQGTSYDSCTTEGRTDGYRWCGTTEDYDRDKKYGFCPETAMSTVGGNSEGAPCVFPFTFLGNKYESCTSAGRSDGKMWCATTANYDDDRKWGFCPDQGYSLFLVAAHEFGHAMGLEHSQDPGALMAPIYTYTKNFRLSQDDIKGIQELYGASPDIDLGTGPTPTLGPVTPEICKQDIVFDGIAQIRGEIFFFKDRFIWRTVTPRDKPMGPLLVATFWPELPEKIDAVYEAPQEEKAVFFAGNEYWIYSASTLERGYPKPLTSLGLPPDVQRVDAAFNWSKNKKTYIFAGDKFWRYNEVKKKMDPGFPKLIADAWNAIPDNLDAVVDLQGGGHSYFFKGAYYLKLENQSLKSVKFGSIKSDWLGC
Chain of Matrix metalloproteinase-9 (P14780 whole entry): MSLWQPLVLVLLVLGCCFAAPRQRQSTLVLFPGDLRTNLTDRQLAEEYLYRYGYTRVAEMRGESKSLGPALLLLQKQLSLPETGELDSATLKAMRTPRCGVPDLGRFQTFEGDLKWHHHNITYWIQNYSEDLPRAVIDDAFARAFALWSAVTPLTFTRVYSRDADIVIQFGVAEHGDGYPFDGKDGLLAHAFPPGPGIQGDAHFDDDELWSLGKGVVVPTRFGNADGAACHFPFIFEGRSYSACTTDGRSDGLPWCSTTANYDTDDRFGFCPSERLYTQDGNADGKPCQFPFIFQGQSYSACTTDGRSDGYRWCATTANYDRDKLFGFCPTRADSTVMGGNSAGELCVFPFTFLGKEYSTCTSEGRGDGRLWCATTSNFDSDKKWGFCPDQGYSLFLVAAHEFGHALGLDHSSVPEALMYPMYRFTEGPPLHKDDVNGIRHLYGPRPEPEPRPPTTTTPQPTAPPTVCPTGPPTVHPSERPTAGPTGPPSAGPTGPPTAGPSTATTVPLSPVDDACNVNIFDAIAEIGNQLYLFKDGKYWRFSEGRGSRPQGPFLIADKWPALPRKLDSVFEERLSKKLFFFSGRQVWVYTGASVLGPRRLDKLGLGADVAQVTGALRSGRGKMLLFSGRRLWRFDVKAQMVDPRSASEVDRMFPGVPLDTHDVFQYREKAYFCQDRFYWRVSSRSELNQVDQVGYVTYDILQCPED

As for `CC(C)ON([C@H](CCNC(=O)c1cccc(C(=O)NCC[C@H](C(=O)NO)N(OC(C)C)S(=O)(=O)c2ccc(-c3ccccc3)cc2)c1)C(=O)NO)S(=O)(=O)c1ccc(-c2ccccc2)cc1`, the half-inhibitory concentration (IC50) in assay [1] amounted to 1490 nM; in assay [2], 983 nM; on Interstitial collagenase, 10000 nM; in assay [3], 197 nM.
For the compound `CC(C)ON([C@H](CCNC(=O)CCCNC(=O)c1cccc(C(=O)NCCCC(=O)NCC[C@H](C(=O)NO)N(OC(C)C)S(=O)(=O)c2ccc(-c3ccccc3)cc2)c1)C(=O)NO)S(=O)(=O)c1ccc(-c2ccccc2)cc1`, the Dead cells with HT-1080 [4] came to 0%; with HT-1080 [5] it was 5%; with HT-1080 [6], 10%. For the same compound, the IC50 in assay [2] was determined as 8.3 nM; against Interstitial collagenase it was 397 nM; in assay [7], 34 nM; in assay [3], 9.8 nM.
As for `CC(C)ON([C@H](CCNC(=O)OCc1ccccc1)C(=O)NO)S(=O)(=O)c1ccc(-c2ccccc2)cc1`, the Dead cells was 4% with HT-1080 [4], 20% with HT-1080 [5] and 35% in the assay on HT-1080 [6]. This compound returned an IC50 against Interstitial collagenase of over 3000 nM.
Regarding `CC(C)ON([C@H](CCNC(=O)c1cccc(C(=O)NCC[C@H](C(=O)O)N(OC(C)C)S(=O)(=O)c2ccc(-c3ccccc3)cc2)c1)C(=O)O)S(=O)(=O)c1ccc(-c2ccccc2)cc1`, the IC50 in assay [2] was over 30000 nM; in assay [3], over 1000 nM.
